Data taken from ChEMBL document CHEMBL4350958, “Rational Design of Short Peptide Variants by Using Kunitzin-RE, an Amphibian-Derived Bioactivity Peptide, for Acquired Potent Broad-Spectrum Antimicrobial and Improved Therapeutic Potential of Commensalism Coinfection of Pathogens” (J Med Chem, 2019).
Values after ≈ are worked out from the molar mass of the structure shown.

What was measured:
[1] = system: Escherichia coli; test: Antibacterial activity against Escherichia coli K99 measured after 24 hrs; type: functional
In short: (§1)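 Broth microdilution adapted from NCCLS. Mid-log bacteria were diluted in MHB to a final (0.5–1) × 10^5 CFU mL−1. Peptides were serially diluted in 0.2% BSA and mixed with an equal volume of cells. After 24 h at 37 °C, MIC was read at A492 as the lowest concentration inhibiting 95% of growth. At least three independent experiments, each with three technical replicates.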

[2] = system: Escherichia coli; test: Bactericidal activity against Escherichia coli K99 incubated for 24 hrs followed by replating on agar plate and measured after overnight incubation; type: functional; conditions: for MBC: K99, 24 h, read-out: MBC>99.9
In short: (§2)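 Mid-log bacteria diluted in MHB to (0.5–1) × 10^5 CFU/mL and mixed 1:1 with peptide serially diluted in 0.2% BSA. After 24 h at 37 °C, 50 μL of each mixture was plated on agar and incubated overnight. MBC taken as the lowest concentration killing >99.9% of cells. At least three independent experiments, each with three technical replicates.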

[3] = system: Escherichia coli; test: Antibacterial activity against Escherichia coli UB1005 measured after 24 hrs; type: functional; in short: as §1
[4] = system: Salmonella typhimurium; test: Bactericidal activity against Salmonella typhimurium ATCC 14028 incubated for 24 hrs followed by replating on agar plate and measured after overnight incubation; type: functional, Salmonella enterica subsp. enterica serovar Typhimurium; conditions: for MBC: Salmonella enterica, ATCC 14028, 24 h, read-out: MBC>99.9; in short: as §2
[5] = system: Candida albicans; test: Antifungal activity against Candida albicans cgmcc2.2086 measured after 48 hrs in presence of NH4Cl by broth microdilution method; type: functional
[6] = system: Candida tropicalis; test: Antifungal activity against Candida tropicalis cgmcc2.1975 measured after 48 hrs by broth microdilution method; type: functional
In short: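 Modified CLSI M27-A2 microdilution. Yeast colonies were diluted in MOPS-buffered RPMI 1640 to a final (0.5–1) × 10^3 CFU mL−1 and mixed with an equal volume of peptide serially diluted in 0.2% BSA. After 48 h at 28 °C, MIC was read at A492 as the lowest concentration inhibiting 95% of growth. At least three independent experiments, each with three technical replicates.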

[7] = system: Erythrocyte; test: Hemolytic activity in human RBC measured after 1 hr; type: ADME, cell-based
In short: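 Fresh healthy-donor human erythrocytes at ~1% (v/v) in PBS pH 7.4, mixed 1:1 with peptide (1–128 µM), 1 h at 37 °C. After centrifugation at 1000×g, supernatant hemoglobin read at 576 nm. Untreated cells set 0% and 0.1% Triton X-100 set 100%. MHC defined as the concentration giving >10% hemolysis. Three or more independent experiments, triplicates.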

[8] = system: Staphylococcus aureus; test: Antibacterial activity against Staphylococcus aureus ATCC 29213 measured after 18 to 24 hrs in presence of NaCl; type: functional
[9] = system: Escherichia coli; test: Antibacterial activity against Escherichia coli ATCC 25922 measured after 18 to 24 hrs in presence of NaCl; type: functional
[10] = Cytotoxicity against mouse RAW264.7 cells assessed as cell viability at 2 to 64 uM measured after 18 to 24 hrs by MTT assay relative to control; type: cell-based; conditions: RAW264.7 cells, read-out: Activity
In short: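 MTT assay: RAW264.7 cells seeded at 1.0–2.0×10^4 per well and exposed to peptide (2–64 µM) for 18–24 h at 37 °C in 5% CO2. MTT (0.5 mg/mL) added for 4 h, formazan dissolved in DMSO, read at 570 nm. At least three independent experiments with triplicate wells.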

[11] = system: Staphylococcus aureus; test: Antibacterial activity against Staphylococcus aureus ATCC 29213 measured after 24 hrs; type: functional
In short: (§3)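 Broth microdilution modified from NCCLS. Mid-log bacteria at (0.5–1) × 10^5 CFU mL−1 in MHB, mixed with peptides serially diluted in 0.2% BSA. Incubated 24 h at 37 °C, read at A492. MIC taken as lowest concentration giving 95% growth inhibition. At least three independent experiments, each with three technical replicates.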

[12] = Antibacterial activity against Salmonella pullorum ATCC 7913 measured after 24 hrs; type: functional, Salmonella enterica subsp. enterica serovar Pullorum; conditions: Salmonella enterica, ATCC 7913, 24 h; in short: as §1
[13] = Conformational stability in 50% trifluoro-ethyl alcohol assessed as alpha-helical structural propensity by measuring absorption spectra at minimum dichroic band at 35 uM by CD spectra analysis; type: physicochemical
In short: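 CD spectra from 190 to 250 nm of peptide at 35 μM in 10 mM PBS, 30 mM SDS micelles or 50% TFE, recorded in a 1.0-mm quartz cell. Ellipticity was converted to mean residue ellipticity. Three independent scans, each averaged over more than 3 runs.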

[14] = Therapeutic index, ratio of MHC10 for hemolytic activity in human RBC to MIC95 against Escherichia coli ATCC 25922; type: toxicity; conditions: human red blood cells (erythrocytes), pooled result: one value given for 9 cell lines, strains, targets or settings, read-out: TI
In short: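 Therapeutic index = MHC divided by MIC. MHC is the lowest concentration giving >10% lysis of human RBC (1 h, 37 °C, 1-128 µM, A576). MIC is 95% growth inhibition by broth microdilution: bacteria in MHB 24 h at 37 °C; Candida in MOPS-buffered RPMI 1640 at (0.5–1) × 10^3 CFU mL−1, 48 h at 28 °C.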

[15] = system: Staphylococcus aureus; test: Antibacterial activity against Staphylococcus aureus ATCC 25923 measured after 24 hrs; type: functional; in short: as §3
[16] = system: Staphylococcus aureus; test: Antibacterial activity against Staphylococcus aureus ATCC 29213 measured after 18 to 24 hrs in presence of CaCl2; type: functional
[17] = system: Escherichia coli; test: Antibacterial activity against Escherichia coli ATCC 25922 measured after 18 to 24 hrs in presence of FeCl3; type: functional
[18] = system: Candida albicans; test: Antifungal activity against Candida albicans cgmcc2.2086 measured after 48 hrs in presence of ZnCl by broth microdilution method; type: functional
[19] = system: Escherichia coli; test: Antibacterial activity against Escherichia coli ATCC 25922 measured after 18 to 24 hrs in presence of MgCl2; type: functional
[20] = system: Pseudomonas aeruginosa; test: Antibacterial activity against Pseudomonas aeruginosa ATCC 27853 measured after 24 hrs; type: functional; in short: as §1
[21] = system: Candida albicans; test: Antifungal activity against Candida albicans cgmcc2.2086 measured after 48 hrs in presence of KCl by broth microdilution method; type: functional
[22] = system: Staphylococcus aureus; test: Antibacterial activity against Staphylococcus aureus ATCC 29213 measured after 18 to 24 hrs in presence of FeCl3; type: functional
[23] = system: Staphylococcus aureus; test: Bactericidal activity against methicillin-resistant Staphylococcus aureus ATCC 43300 incubated for 24 hrs followed by replating on agar plate and measured after overnight incubation; type: functional
In short: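 After the 24 h, 37 °C MHB microdilution MIC assay, 50 μL from each well was plated on agar and incubated overnight. MBC taken as lowest peptide concentration killing >99.9% of cells. At least three independent experiments, each with three technical replicates.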

[24] = system: Staphylococcus epidermidis; test: Bactericidal activity against Staphylococcus epidermidis ATCC 12228 incubated for 24 hrs followed by replating on agar plate and measured after overnight incubation; type: functional; in short: as §2

Compound	MIC95 ([1]; K99, 24 h) [µM]	MBC [2] [µM]	MIC95 ([3]; UB1005, 24 h) [µM]	MBC [4] [µM]	MIC95 ([5]; cgmcc2.2086, 48 h) [µM]	MIC95 ([6]; cgmcc2.1975, 48 h) [µM]	MHC10 [7] [µM]	MIC95 [8] [µM]	MIC95 [9] [µM]	viability at up to 64 µM [10] [%]	MIC95 ([11]; ATCC 29213, 24 h) [µM]	MIC95 [12] [µM]	MIC95 ([15]; ATCC 25923, 24 h) [µM]	MIC95 [16] [µM]	MIC95 [17] [µM]	MIC95 ([18]; cgmcc2.2086, 48 h) [µM]	MIC95 [19] [µM]	MIC95 ([20]; ATCC 27853, 24 h) [µM]	MIC95 ([21]; cgmcc2.2086, 48 h) [µM]	MIC95 [22] [µM]	other results
H-AARIILRPRFR-NH2	16	32	8	32	> 128	> 128	> 128	> 128	128	90 to 100	> 128	16	> 128	> 128	16	> 128	64	> 128	> 128	> 128	Stability [13]: Unstable; selectivity ratio [14]: 16
CC(C)(O/N=C(\C(=O)N[C@@H]1C(=O)N2C(C(=O)[O-])=C(C[n+]3ccccc3)CS[C@H]12)c1csc(N)n1)C(=O)O [CEFTAZIDIME]	0.5 (≈ 0.273 µg/mL)	1 (≈ 0.547 µg/mL)	1 (≈ 0.547 µg/mL)	1 (≈ 0.547 µg/mL)	> 128	> 128	–	16	4	–	16 (≈ 8.75 µg/mL)	1 (≈ 0.547 µg/mL)	16 (≈ 8.75 µg/mL)	32	2	> 128	2	2 (≈ 1.09 µg/mL)	> 128	16	MBC ([23]; ATCC 43300, 24 h, read-out: MBC>99.9): 32 µM (≈ 17.5 µg/mL); MBC ([24]; ATCC 12228, 24 h, read-out: MBC>99.9): 32 µM (≈ 17.5 µg/mL)
H-AARIILRDRFR-NH2	> 128	–	> 128	–	> 128	> 128	> 128	> 128	> 128	90 to 100	> 128	> 128	> 128	> 128	> 128	> 128	> 128	> 128	> 128	> 128	Activity [13]: 208 to 222 nm; selectivity ratio [14]: 2
POLYMYXIN B	–	–	–	–	–	–	–	64	4	–	–	–	–	64	2	–	1	–	–	32	MBC>99.9 [23]: 128 µM; MIC95 [1]: 1 µM; MBC>99.9 [2]: 1 µM; MIC95 [3]: 1 µM; MBC>99.9 [24]: 64 µM; MBC>99.9 ([4]; Salmonella enterica subsp. enterica serovar Typhimurium): 2 µM; MIC95 [5]: 32 µM; MIC95 [6]: > 128 µM; MIC95 [11]: 32 µM; MIC95 [15]: 64 µM; MIC95 [18]: 32 µM; MIC95 [20]: 2 µM; MIC95 [21]: 32 µM
